Calls of active or inactive are those of the source.
Tests used:
Rattus norvegicus [1] = species: Rattus norvegicus; test: Displacement of [3H]BTX-B from VGSC site 2 in rat forebrain membranes at 40 uM incubated at 37 degC for 60 mins; format: cell membranes; details: Brain, Membrane
Rattus norvegicus [2] = test: Antinociceptive effect in Sprague-Dawley rat model of sciatic nerve constriction-induced neuropathic pain model assessed as […] to von Frey filaments applied to affected hind paw at 30 mg/kg, sc measured 2 hrs post dose; format: functional, organism-based; set-up: dose 30 mg/kg
Rattus norvegicus [3] = test: Anticonvulsant effect in Sprague-Dawley rat epileptic model assessed as increase in seizure thresholds at 50 mg/kg, po dosed before seizure induction by maximal electroshock test; format: functional, organism-based; set-up: dose 50 mg/kg
Rattus norvegicus [4] = test: Antinociceptive effect in Sprague-Dawley rat model of sciatic nerve constriction-induced neuropathic pain model assessed as reduction in threshold to von Frey filaments applied to affected hind paw at 50 mg/kg, sc measured 2 hrs post dose; format: functional, organism-based; set-up: dose 50 mg/kg
Outline: (§1)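 Adult female Sprague-Dawley rats (150 g at start) with unilateral sciatic nerve ligation; only animals with significant allodynia were used. Drug dissolved in DMSO and diluted in PEG400 to a 200 mg/ml stock, then diluted in PEG400/PBS and given subcutaneously. Von Frey withdrawal threshold measured by the up-and-down method 2 h post-dose. n = 5 per group, vehicle controls; one-way ANOVA with Tukey post hoc tests.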

[5] = Drug localization in Sprague-Dawley rat dorsal root ganglions at 100 uM using dansylated compound by two photon confocal microscopy; format: ADME, tissue-based, Dorsal root ganglion
Rattus norvegicus [6] = test: Anticonvulsant effect in Sprague-Dawley rat epileptic model assessed as increase in seizure thresholds at 50 mg/kg, po dosed before seizure induction by subcutaneous metrazol seizure threshold test; format: functional, organism-based; set-up: dose 50 mg/kg
Outline: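 Rats pretreated orally with 50 mg/kg of test compound, then seizures induced by subcutaneous Metrazol (scMET) injection; testing done through the NINDS anticonvulsant screening program.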

Rattus norvegicus [7] = test: Antinociceptive effect in Sprague-Dawley rat model of sciatic nerve constriction-induced neuropathic pain model assessed as reduction in threshold to von Frey filaments applied to affected hind paw at 100 mg/kg, sc measured 2 hrs post dose; format: functional, organism-based; set-up: dose 100 mg/kg; outline: as §1
[8] = molecular target: Sodium channel protein type 2 subunit alpha (Homo sapiens) (UniProt Q99250); test: Inhibition of human NaV1.2 expressed in HEK293 cells at 10 uM using sodium currents elicited through depolarizing step from holding potential of -100 mV to +10 mV for 25 ms at 15 s intervals by whole cell patch clamp method; format: cell-based
Outline: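 HEK293 cells stably expressing hNav1.2 were studied by whole-cell patch clamp at 20–22 °C with at least 75% series resistance compensation. Compound came from a 100 mM DMSO stock diluted in perfusion solution (final DMSO at most 0.1%). It was applied after a 3 min control period until current reached steady state. Result expressed as mean percent block ± SEM.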

Sodium channel protein type 2 subunit alpha (Homo sapiens), sequence (Q99250 whole entry, looked up, the tested form may be a part): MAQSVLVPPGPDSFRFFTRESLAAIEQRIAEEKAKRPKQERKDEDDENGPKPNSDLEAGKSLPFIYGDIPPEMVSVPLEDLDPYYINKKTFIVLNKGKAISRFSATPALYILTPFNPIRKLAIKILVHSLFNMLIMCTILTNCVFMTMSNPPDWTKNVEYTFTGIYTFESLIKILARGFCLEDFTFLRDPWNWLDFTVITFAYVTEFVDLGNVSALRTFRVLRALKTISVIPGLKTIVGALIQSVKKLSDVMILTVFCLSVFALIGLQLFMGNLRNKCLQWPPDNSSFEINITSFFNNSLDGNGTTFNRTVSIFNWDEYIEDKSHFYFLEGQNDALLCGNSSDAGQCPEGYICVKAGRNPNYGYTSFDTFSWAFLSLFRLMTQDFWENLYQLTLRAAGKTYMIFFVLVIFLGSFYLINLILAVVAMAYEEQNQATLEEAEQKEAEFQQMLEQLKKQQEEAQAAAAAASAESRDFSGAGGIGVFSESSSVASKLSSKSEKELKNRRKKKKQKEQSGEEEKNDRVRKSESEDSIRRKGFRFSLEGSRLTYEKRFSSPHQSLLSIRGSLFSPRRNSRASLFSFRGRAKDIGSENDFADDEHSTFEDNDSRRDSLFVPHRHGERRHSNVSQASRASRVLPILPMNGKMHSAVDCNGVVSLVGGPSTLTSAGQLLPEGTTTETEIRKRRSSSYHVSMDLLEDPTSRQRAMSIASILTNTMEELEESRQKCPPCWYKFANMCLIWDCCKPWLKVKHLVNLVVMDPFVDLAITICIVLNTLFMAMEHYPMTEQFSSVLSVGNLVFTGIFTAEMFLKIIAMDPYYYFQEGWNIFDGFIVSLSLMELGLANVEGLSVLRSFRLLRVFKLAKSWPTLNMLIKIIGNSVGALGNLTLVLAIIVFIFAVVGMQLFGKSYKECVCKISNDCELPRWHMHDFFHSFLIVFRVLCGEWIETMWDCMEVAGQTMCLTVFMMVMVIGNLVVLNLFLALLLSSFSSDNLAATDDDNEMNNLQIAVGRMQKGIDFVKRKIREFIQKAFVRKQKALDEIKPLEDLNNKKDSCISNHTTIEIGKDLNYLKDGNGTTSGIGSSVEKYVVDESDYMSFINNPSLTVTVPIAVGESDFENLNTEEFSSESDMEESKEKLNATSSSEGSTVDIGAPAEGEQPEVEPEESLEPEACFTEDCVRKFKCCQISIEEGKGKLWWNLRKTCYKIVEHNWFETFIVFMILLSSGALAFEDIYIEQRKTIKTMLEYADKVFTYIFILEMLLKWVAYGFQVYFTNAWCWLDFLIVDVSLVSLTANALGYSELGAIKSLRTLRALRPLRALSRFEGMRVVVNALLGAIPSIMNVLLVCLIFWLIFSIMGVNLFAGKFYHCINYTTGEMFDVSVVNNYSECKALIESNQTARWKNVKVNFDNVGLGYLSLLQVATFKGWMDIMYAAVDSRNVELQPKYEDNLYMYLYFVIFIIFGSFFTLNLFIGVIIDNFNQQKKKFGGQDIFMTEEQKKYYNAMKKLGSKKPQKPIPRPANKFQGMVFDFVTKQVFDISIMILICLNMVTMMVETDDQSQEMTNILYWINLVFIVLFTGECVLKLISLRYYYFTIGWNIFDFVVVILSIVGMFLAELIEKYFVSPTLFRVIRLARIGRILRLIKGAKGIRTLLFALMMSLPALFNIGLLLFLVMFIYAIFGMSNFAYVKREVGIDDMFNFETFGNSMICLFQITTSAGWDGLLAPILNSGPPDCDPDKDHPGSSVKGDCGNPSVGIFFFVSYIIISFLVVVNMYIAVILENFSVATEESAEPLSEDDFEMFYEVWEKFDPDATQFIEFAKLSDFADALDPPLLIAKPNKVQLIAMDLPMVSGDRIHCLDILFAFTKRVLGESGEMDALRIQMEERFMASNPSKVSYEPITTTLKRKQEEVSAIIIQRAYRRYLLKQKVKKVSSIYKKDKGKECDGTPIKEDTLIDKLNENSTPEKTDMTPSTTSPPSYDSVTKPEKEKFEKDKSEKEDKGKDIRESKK

Compound	inhibition (Rattus norvegicus [1])	further results
O=C1NC(=O)C(CCCOCc2ccccc2)(c2cccc(Cl)c2)N1 (centres undefined)	71%	–
CCCCCCCC(O)(c1cccc(Cl)c1)c1ccccn1 (centres undefined)	28%	–
O=C1NC(=O)C(CCCCCC2CO2)(c2cccc(Cl)c2)N1 (centres undefined)	28%	–
C#CCN1C(=O)NC(CCCCCCC)(c2cccc(Cl)c2)C1=O (centres undefined)	57%	–
CCCCCCCC1(c2cccc(Cl)c2)OC(C)(C)OC1=O (centres undefined)	27%	–
O=C1NC(=O)C(CCCCCC2CC2)(c2cccc(Cl)c2)N1 (centres undefined)	87%	–
C=CCCCCCC1(c2cccc(Cl)c2)NC(=O)N(CC=C)C1=O (centres undefined)	72%	–
CCCCCCCC1(c2cccc(Cl)c2)NC(SC)=NC1=O (centres undefined)	51%	–
C#C/C(=C\CCCCCC)c1cccc(Cl)c1	32%	–
CC(C)=CCC/C(C)=C/CC(O)(C(N)=O)c1cccc(Cl)c1 (centres undefined)	84%	–
CCCCCCCC1(c2cccc(Cl)c2)NC(=O)N(Cc2ccccc2)C1=O (centres undefined)	72%	–
NCC1(CC(=O)O)CCCCC1	–	Activity (Rattus norvegicus [2]): Active
C=CCCCCCC(O)(C(N)=O)c1cccc(Cl)c1 (centres undefined)	86%	–
CCCCCCCC1(c2cccc(Cl)c2)NC(=O)N(Cc2cccc(F)c2)C1=O (centres undefined)	71%	–
CCCCCCCC(O)(C(N)=O)c1cccc(Cl)c1 (centres undefined)	48%	–
CCCCCCCC(O)(c1cccc(Cl)c1)c1ccc(C)cn1 (centres undefined)	41%	–
CCCCCCCC1(c2cccc(Cl)c2)C(=O)N=C(SC)N1C (centres undefined)	18%	–

Compound	inhibition (Rattus norvegicus [1])	further results
C#CC(O)(CCCCCCC)c1cccc(Cl)c1 (centres undefined)	78%	–
CCCCCCCC(O)(c1cccc(Cl)c1)c1ccc(F)c(F)c1 (centres undefined)	42%	–
CCCCCCCC1(c2cccc(Cl)c2)NC(=O)N(CCc2ccccc2)C1=O (centres undefined)	17%	–
CCCCCCCC(O)(c1cccc(Cl)c1)c1cccc(OC)c1 (centres undefined)	51%	–
CN(C)c1cccc2c(S(=O)(=O)NCCCCCC3(c4cccc(Cl)c4)NC(=O)NC3=O)cccc12 (centres undefined)	86%	Activity (Rattus norvegicus [3]): inactive; Activity (Rattus norvegicus [4]): Active; Drug uptake [5]: Active; Activity (Rattus norvegicus [6]): inactive; Activity (Rattus norvegicus [7]): Active; inhibition [8]: 59%
CCCCCCCC(O)(c1cc(F)cc(F)c1)c1cccc(Cl)c1 (centres undefined)	35%	–
CCCCCCCC1(c2cccc(Cl)c2)NC(=S)NC1=O (centres undefined)	67%	–
CCCCCCCC(O)(c1cccc(Cl)c1)c1cc(F)cc(OC)c1 (centres undefined)	56%	–
CCCCCCCC(O)(c1cccc(Cl)c1)c1cc(C(F)(F)F)cc(C(F)(F)F)c1 (centres undefined)	8%	–
CCCCCCCC1(c2cccc(Cl)c2)NC(=O)N(CC2CC2)C1=O (centres undefined)	78%	–
CC(C)=CCCC(C)CCC(O)(C(N)=O)c1cccc(Cl)c1 (centres undefined)	40%	–
NC(=O)C(O)(CCCCOCc1ccccc1)c1cccc(Cl)c1 (centres undefined)	52%	–
O=C1NC(=O)C(c2ccccc2)(c2ccccc2)N1 [PHENYTOIN]	28%	Activity (Rattus norvegicus [3]): Active; Activity (Rattus norvegicus [6]): Active
CCCCCCCC1(c2cccc(Cl)c2)NC(=O)NC1=O (centres undefined)	70%	Activity (Rattus norvegicus [4]): Active; Activity (Rattus norvegicus [7]): Active; inhibition [8]: 31%
C=CCCCCCC1(c2cccc(Cl)c2)NC(=O)NC1=O (centres undefined)	79%	–
C=CCN1C(=O)NC(CCCCCCC)(c2cccc(Cl)c2)C1=O (centres undefined)	83%	–

Reference: ChEMBL document CHEMBL2069248, “Synthesis and biological evaluation of a fluorescent analog of phenytoin as a potential inhibitor of neuropathic pain and imaging agent” (Bioorg Med Chem, 2012)
